Blank lines part the entries; values can stand above or below the molecule they belong to. Calls of active or inactive are those of the source. No cut-off for these calls is given here.
What was measured:
[1] = Half life in Sprague-Dawley rat at 1 mg/kg, iv; assay type: ADME, organism-based; set-up: dose 1 mg/kg, route intravenous; conditions: in vivo
Summary of the method: (§1)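 Male Sprague-Dawley rats (200-250 g), jugular vein cannulated. IV bolus 1.0 mg/kg in sterile saline; oral gavage 5.0 mg/kg in 0.5% methylcellulose. Blood sampled 0 to 24 h into lithium heparin, plasma frozen at -70 °C, compound quantified by LC/MS/MS after acetonitrile protein precipitation (standard curve 1.0-2000 ng/mL).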

[2] = Half life in Sprague-Dawley rat at 5 mg/kg, po; assay type: ADME, organism-based; set-up: dose 5 mg/kg, route oral; conditions: in vivo; summary of the method: as §1
[3] = Volume of distribution in Sprague-Dawley rat; assay type: ADME, organism-based; conditions: in vivo, read-out: Vdss; summary of the method: as §1
[4] = target: Dipeptidyl peptidase 4 (Mus musculus) (UniProt P28843); test: Lowering of glucose level in diabetic KK/H1J mouse at 10 mg/kg, po; assay type: functional, organism-based; set-up: dose 10 mg/kg
Summary of the method: (§2)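 Diabetic KK/H1J mice fasted overnight, 10 per group, dosed orally in 0.5% methylcellulose. Glucose given orally at t = 15 min; plasma glucose at t = 45 min.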

[5] = Bioavailability in Sprague-Dawley rat; assay type: ADME, organism-based; conditions: in vivo; summary of the method: as §1
Dipeptidyl peptidase 4 = Dipeptidyl peptidase 4 (Homo sapiens, UniProt P27487); test: Inhibition of human recombinant DPP4
Rattus norvegicus [6] = species on record: Rattus norvegicus; test: Hepatic clearance in Sprague-Dawley rat; assay type: ADME, organism-based, Liver; conditions: in vivo; summary of the method: as §1
[7] = target: Dipeptidyl peptidase 4 (Mus musculus) (UniProt P28843); test: Lowering of glucose level in diabetic KK/H1J mouse at 3 mg/kg, po; assay type: functional, organism-based; set-up: dose 3 mg/kg; summary of the method: as §2
[8] = Bioavailability in Beagle dog; assay type: ADME, organism-based, Canis lupus familiaris; conditions: in vivo
Summary of the method: (§3)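 Dog and monkey PK: oral dosing at 1 mg kg^-1 in sterile water, intravenous at 1 mg kg^-1 in sterile saline.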

[9] = Tmax in Sprague-Dawley rat; assay type: ADME, organism-based; conditions: in vivo; summary of the method: as §1
[10] = Bioavailability in cynomolgus monkey; assay type: ADME, organism-based, Macaca fascicularis; conditions: in vivo; summary of the method: as §3
[11] = Percent of unbound ligand in cynomolgus monkey plasma; assay type: ADME, cell-free, Macaca fascicularis
Cynomolgus monkey = test: Hepatic clearance in cynomolgus monkey; assay type: ADME, organism-based, Macaca fascicularis, Liver; conditions: in vivo; summary of the method: as §3
[12] = Tmax in cynomolgus monkey; assay type: ADME, organism-based, Macaca fascicularis; conditions: in vivo; summary of the method: as §3
Rattus norvegicus [13] = species on record: Rattus norvegicus; test: AUC (0-infinity) in Sprague-Dawley rat; assay type: ADME, organism-based, Plasma; set-up: time infinity; conditions: in vivo; summary of the method: as §1
Canis familiaris [14] = species on record: Canis familiaris; test: Hepatic clearance in Beagle dog; assay type: ADME, organism-based, Canis lupus familiaris, Liver; conditions: in vivo; summary of the method: as §3
[15] = Half life in cynomolgus monkey at 1 mg/kg, iv; assay type: ADME, organism-based, Macaca fascicularis; set-up: dose 1 mg/kg, route intravenous; conditions: in vivo; summary of the method: as §3
[16] = Tmax in Beagle dog; assay type: ADME, organism-based, Canis lupus familiaris; conditions: in vivo; summary of the method: as §3
[17] = Volume of distribution in cynomolgus monkey; assay type: ADME, organism-based, Macaca fascicularis; conditions: in vivo, read-out: Vdss; summary of the method: as §3
[18] = Half life in Beagle dog at 1 mg/kg, iv; assay type: ADME, organism-based, Canis lupus familiaris; set-up: dose 1 mg/kg, route intravenous; conditions: in vivo; summary of the method: as §3
Rhesus monkey = test: Increase in thiocyanate ion in monkey plasma at 3 mg/kg, po after 24 hrs; assay type: ADME, organism-based; set-up: dose 3 mg/kg, route oral; conditions: in vivo
Summary of the method: (§4)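 Stored plasma from earlier oral dosing (rat 15 mg kg^-1, dog and monkey 3 mg kg^-1) analysed for thiocyanate through 24 h, compared with the t = 0 sample.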

[19] = Percent of unbound ligand in human plasma; assay type: ADME
[20] = Percent of unbound ligand in Sprague-Dawley rat plasma; assay type: ADME, cell-free
Rattus norvegicus [21] = test: Increase in thiocyanate ion in rat plasma at 15 mg/kg, po after 24 hrs; assay type: ADME, organism-based; set-up: dose 15 mg/kg, route oral; conditions: in vivo; summary of the method: as §4
[22] = Percent of unbound ligand in Beagle dog plasma; assay type: ADME, cell-free, Canis lupus familiaris
Canis familiaris [23] = test: Increase in thiocyanate ion in dog plasma at 3 mg/kg, po after 24 hrs; assay type: ADME, organism-based, Canis lupus familiaris; set-up: dose 3 mg/kg, route oral; conditions: in vivo; summary of the method: as §4
[24] = Volume of distribution in Beagle dog; assay type: ADME, organism-based, Canis lupus familiaris; conditions: in vivo, read-out: Vdss; summary of the method: as §3
Rattus norvegicus [25] = species on record: Rattus norvegicus; test: Cmax in Sprague-Dawley rat; assay type: ADME, organism-based; conditions: in vivo; summary of the method: as §1
[26] = Half life in cynomolgus monkey at 1 mg/kg, po; assay type: ADME, organism-based, Macaca fascicularis; set-up: dose 1 mg/kg, route oral; conditions: in vivo; summary of the method: as §3
[27] = Half life in Beagle dog at 1 mg/kg, po; assay type: ADME, organism-based, Canis lupus familiaris; set-up: dose 1 mg/kg, route oral; conditions: in vivo; summary of the method: as §3
[28] = Solubility in phosphate buffered saline at pH 6.5; assay type: physicochemical
Summary of the method: (§5)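 Solubility of the mono-hydrochloride salt measured in PBS pH 6.5 and in unbuffered water; final pH of the water solution 2.0.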

[29] = Solubility in unbuffered water; assay type: physicochemical; summary of the method: as §5
[30] = target: Dipeptidyl peptidase 4 (Mus musculus) (UniProt P28843); test: Lowering of glucose level in diabetic KK/H1J mouse at 5 mg/kg, po; assay type: functional, organism-based; set-up: dose 5 mg/kg; summary of the method: as §2
[31] = target: Dipeptidyl peptidase 4 (Mus musculus) (UniProt P28843); test: Lowering of glucose level in diabetic KK/H1J mouse at 2.5 mg/kg, po; assay type: functional, organism-based; set-up: dose 2.5 mg/kg; summary of the method: as §2
[32] = target: Dipeptidyl peptidase 4 (Mus musculus) (UniProt P28843); test: Lowering of glucose level in diabetic KK/H1J mouse at 0.3 mg/kg, po; assay type: functional, organism-based; set-up: dose 0.3 mg/kg
Summary of the method: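 Overnight-fasted diabetic KK/H1J mice, 10 per group, given compound orally in 0.5% methylcellulose (0.2 mL per mouse), then an oral glucose challenge at t = 15 min. Retro-orbital bleeds were taken at 0, 15 and 45 min for plasma glucose. […] Scored significant or nonsignificant.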

[33] = target: Dipeptidyl peptidase 4 (Mus musculus) (UniProt P28843); test: Increase in plasma GLP1 level in KK mouse at 5 mg/kg, po after 2 hrs; assay type: functional, organism-based; set-up: dose 5 mg/kg
Summary of the method: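 Fed KK mice dosed 5 mg kg^-1 orally at t = 0. Blood sampled at intervals over 2 h for plasma GLP-1 and DPP-IV activity.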

Chain of Dipeptidyl peptidase 4 (P27487 whole entry): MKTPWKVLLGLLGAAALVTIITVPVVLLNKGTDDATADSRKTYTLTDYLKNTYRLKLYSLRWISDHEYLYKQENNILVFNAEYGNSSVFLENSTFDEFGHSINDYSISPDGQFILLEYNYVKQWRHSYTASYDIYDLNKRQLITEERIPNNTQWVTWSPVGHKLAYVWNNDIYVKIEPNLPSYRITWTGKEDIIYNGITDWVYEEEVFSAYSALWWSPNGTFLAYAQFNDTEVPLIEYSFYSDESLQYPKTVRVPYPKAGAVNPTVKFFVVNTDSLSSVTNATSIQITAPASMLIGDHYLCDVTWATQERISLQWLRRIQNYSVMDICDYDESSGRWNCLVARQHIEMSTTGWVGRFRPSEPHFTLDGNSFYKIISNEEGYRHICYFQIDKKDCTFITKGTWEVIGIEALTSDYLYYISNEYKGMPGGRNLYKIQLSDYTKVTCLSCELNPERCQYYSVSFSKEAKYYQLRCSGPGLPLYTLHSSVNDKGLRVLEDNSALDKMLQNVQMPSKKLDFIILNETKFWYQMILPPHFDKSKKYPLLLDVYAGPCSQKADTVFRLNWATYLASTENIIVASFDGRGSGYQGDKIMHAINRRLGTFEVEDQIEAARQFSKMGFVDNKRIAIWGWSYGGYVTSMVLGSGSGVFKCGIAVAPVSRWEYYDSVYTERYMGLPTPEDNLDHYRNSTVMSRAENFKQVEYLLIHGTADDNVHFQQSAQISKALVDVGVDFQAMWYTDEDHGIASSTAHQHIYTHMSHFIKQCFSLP
Chain of Dipeptidyl peptidase 4 (Mus musculus) (P28843 whole entry, looked up): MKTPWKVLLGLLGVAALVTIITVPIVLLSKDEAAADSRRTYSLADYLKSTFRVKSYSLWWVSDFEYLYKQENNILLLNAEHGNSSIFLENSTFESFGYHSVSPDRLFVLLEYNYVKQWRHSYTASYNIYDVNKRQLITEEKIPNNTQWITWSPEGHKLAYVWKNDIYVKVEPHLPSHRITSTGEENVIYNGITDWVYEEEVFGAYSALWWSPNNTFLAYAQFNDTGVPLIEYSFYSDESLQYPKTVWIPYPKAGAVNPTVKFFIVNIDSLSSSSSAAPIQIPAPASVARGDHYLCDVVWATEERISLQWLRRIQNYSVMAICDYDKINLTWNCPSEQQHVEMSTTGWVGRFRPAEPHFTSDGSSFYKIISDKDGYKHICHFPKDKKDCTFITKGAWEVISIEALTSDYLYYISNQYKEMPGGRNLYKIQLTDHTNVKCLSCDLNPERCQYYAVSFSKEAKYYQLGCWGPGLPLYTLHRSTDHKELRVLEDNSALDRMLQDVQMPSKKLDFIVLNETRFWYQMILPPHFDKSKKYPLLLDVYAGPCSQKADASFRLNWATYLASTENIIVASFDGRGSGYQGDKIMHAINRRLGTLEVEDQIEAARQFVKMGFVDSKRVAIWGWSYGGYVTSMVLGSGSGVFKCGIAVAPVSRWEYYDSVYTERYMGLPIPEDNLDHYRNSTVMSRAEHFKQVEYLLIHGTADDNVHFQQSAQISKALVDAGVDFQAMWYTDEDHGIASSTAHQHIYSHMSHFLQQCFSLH

SMILES: N#C[C@@H]1CC[C@H](C#N)N1C(=O)CNC1(CCO)CCCC1
IC50 (Dipeptidyl peptidase 4): > 3 µM

SMILES: N#C[C@@H]1CC[C@H](C#N)N1C(=O)CNC12CC3CC(CC(C3)C1)C2
half-life [1]: 36 min
Activity [7]: 55%
Vd [3]: 3.1 L/kg
CL (Rattus norvegicus [6]): 80 mL/min/kg

SMILES: N#C[C@@H]1CC[C@H](C#N)N1C(=O)CNC1(Cc2ccccc2)CCCCC1
IC50 (Dipeptidyl peptidase 4): > 3 µM

SMILES: CCC(C)(CC)NCC(=O)N1[C@H](C#N)CC[C@@H]1C#N
IC50 (Dipeptidyl peptidase 4): > 3 µM

SMILES: CCOCC1(NCC(=O)N2[C@H](C#N)CC[C@@H]2C#N)CCCC1
Activity [4]: 79%
IC50 (Dipeptidyl peptidase 4): 0.064 µM

SMILES: N#C[C@@H]1CC[C@H](C#N)N1C(=O)CNC1(CO)CCCC1 [listing 1 of 2 here]
half-life [1]: 18 min
bioavailability [8]: 93%
Tmax [9]: ≤ 60 min
bioavailability [10]: 42%
fraction unbound [11]: 0.84
half-life [2]: 162 min
CL (Cynomolgus monkey): 42 mL/min/kg
Vd [3]: 1.4 L/kg
Tmax [12]: ≤ 60 min
AUC (Rattus norvegicus [13]): Dose-dependent effect
CL (Canis familiaris [14]): 22 mL/min/kg
half-life [15]: 36 min
Tmax [16]: ≤ 60 min
Vd [17]: 1.7 L/kg
half-life [18]: 48 min
bioavailability [5]: 77%
Activity (Rhesus monkey): Not Active
fraction unbound [19]: 0.77
fraction unbound [20]: 1
Activity (Rattus norvegicus [21]): Not Active
fraction unbound [22]: 1
Activity (Canis familiaris [23]): Not Active
Vd [24]: 1.3 L/kg
Cmax (Rattus norvegicus [25]): Dose-dependent effect
half-life [26]: 144 min
CL (Rattus norvegicus [6]): 70 mL/min/kg
half-life [27]: 318 min

SMILES: Cl.N#C[C@@H]1CC[C@H](C#N)N1C(=O)CNC1(CO)CCCC1
solubility [28]: > 76 mg/mL
solubility [29]: 200 mg/mL

SMILES: N#C[C@@H]1C[C@H](O)CN1C(=O)CNC12CC3CC(CC(C3)C1)C2
IC50 (Dipeptidyl peptidase 4): > 30 µM

SMILES: N#C[C@@H]1CC[C@H](C#N)N1C(=O)CNC12CC3CC(CC1C3)C2
Activity [30]: 62%
IC50 (Dipeptidyl peptidase 4): 0.072 µM

SMILES: C[C@H]1CC[C@@H](C#N)N1C(=O)CNC12CC3CC(CC(C3)C1)C2
IC50 (Dipeptidyl peptidase 4): > 30 µM

SMILES: CCC1(NCC(=O)N2[C@H](C#N)CC[C@@H]2C#N)CCCCC1
IC50 (Dipeptidyl peptidase 4): > 3 µM

SMILES: N#C[C@@H]1CC[C@H](C#N)N1C(=O)CNC1(CO)CCCC1 [listing 2 of 2 here]
Activity [31]: 59%
Activity [4]: 67%
Activity [32]: 46%
Activity [33]: Active

SMILES: CC1(C)CCCC1(C)NCC(=O)N1[C@H](C#N)CC[C@@H]1C#N (stereo partly drawn)
IC50 (Dipeptidyl peptidase 4): > 3 µM

SMILES: N[C@H](C(=O)N1CC(F)(F)C(F)(F)C1)C1CCCCC1
Activity [4]: 57%

SMILES: N#C[C@@H]1CC[C@H](C#N)N1C(=O)CNC1(CCCO)CCCCC1
IC50 (Dipeptidyl peptidase 4): > 3 µM

SMILES: CC(C)(C)C(C)(C)NCC(=O)N1[C@H](C#N)CC[C@@H]1C#N
IC50 (Dipeptidyl peptidase 4): > 3 µM

SMILES: CC1(NCC(=O)N2[C@H](C#N)CC[C@@H]2C#N)COC(C)(C)OC1
IC50 (Dipeptidyl peptidase 4): > 3 µM

SMILES: CCC(C)(C)C1CCC(C)(NCC(=O)N2[C@H](C#N)CC[C@@H]2C#N)C1 (stereo partly drawn)
IC50 (Dipeptidyl peptidase 4): > 3 µM

SMILES: CNC(=O)C1(NCC(=O)N2[C@H](C#N)CC[C@@H]2C#N)CCCC1
IC50 (Dipeptidyl peptidase 4): > 3 µM

SMILES: CCCCOCC1(NCC(=O)N2[C@H](C#N)CC[C@@H]2C#N)CCCC1
Activity [4]: 16%
IC50 (Dipeptidyl peptidase 4): 0.091 µM

SMILES: N#C[C@@H]1CC[C@H](C#N)N1C(=O)CNC12CC3(F)CC(F)(CC(F)(C3)C1)C2
IC50 (Dipeptidyl peptidase 4): > 3 µM

Continued, values first:

half-life [1]: 12 min
half-life [2]: 38.4 min
Vd [3]: 1.6 L/kg
Activity [4]: 74%
bioavailability [5]: 48%
IC50 (Dipeptidyl peptidase 4): 0.084 µM
CL (Rattus norvegicus [6]): 98 mL/min/kg
SMILES: COCC1(NCC(=O)N2[C@H](C#N)CC[C@@H]2C#N)CCCC1

IC50 (Dipeptidyl peptidase 4): > 3 µM
SMILES: C[C@@H]1CC(C)(NCC(=O)N2[C@H](C#N)CC[C@@H]2C#N)C[C@@H]1C (stereo partly drawn)

IC50 (Dipeptidyl peptidase 4): > 3 µM
SMILES: CCC(C)(C)NCC(=O)N1[C@H](C#N)CC[C@@H]1C#N

IC50 (Dipeptidyl peptidase 4): > 3 µM
SMILES: CC(C)C(C)(C)NCC(=O)N1[C@H](C#N)CC[C@@H]1C#N

IC50 (Dipeptidyl peptidase 4): > 30 µM
SMILES: N#C[C@@H]1CC[C@H](c2ccccc2)N1C(=O)CNC1(CO)CCCC1

half-life [1]: 24 min
Activity [7]: 45%
half-life [2]: 84 min
Vd [3]: 2.7 L/kg
bioavailability [5]: 42%
IC50 (Dipeptidyl peptidase 4): 0.074 µM
CL (Rattus norvegicus [6]): 130 mL/min/kg
SMILES: N#C[C@@H]1CC[C@H](C#N)N1C(=O)CNC12CC3CC(CC(O)(C3)C1)C2

IC50 (Dipeptidyl peptidase 4): > 3 µM
SMILES: CC1(NCC(=O)N2[C@H](C#N)CC[C@@H]2C#N)CCSC1 (stereo partly drawn)

IC50 (Dipeptidyl peptidase 4): > 3 µM
SMILES: C#CC1(NCC(=O)N2[C@H](C#N)CC[C@@H]2C#N)CCCCC1

IC50 (Dipeptidyl peptidase 4): > 3 µM
SMILES: COC(=O)C1(NCC(=O)N2[C@H](C#N)CC[C@@H]2C#N)CCCC1

Source: ChEMBL document CHEMBL1147795, “cis-2,5-dicyanopyrrolidine inhibitors of dipeptidyl peptidase IV: synthesis and in vitro, in vivo, and X-ray crystallographic characterization” (J Med Chem, 2006)
